Measurements gathered from unrelated publications.
Protocols differ between the studies behind these lines.
Target: Inhibitor of nuclear factor kappa-B kinase subunit beta (IKBKB, Homo sapiens, UniProt O14920)
Residues used in one study (O14920 1-756): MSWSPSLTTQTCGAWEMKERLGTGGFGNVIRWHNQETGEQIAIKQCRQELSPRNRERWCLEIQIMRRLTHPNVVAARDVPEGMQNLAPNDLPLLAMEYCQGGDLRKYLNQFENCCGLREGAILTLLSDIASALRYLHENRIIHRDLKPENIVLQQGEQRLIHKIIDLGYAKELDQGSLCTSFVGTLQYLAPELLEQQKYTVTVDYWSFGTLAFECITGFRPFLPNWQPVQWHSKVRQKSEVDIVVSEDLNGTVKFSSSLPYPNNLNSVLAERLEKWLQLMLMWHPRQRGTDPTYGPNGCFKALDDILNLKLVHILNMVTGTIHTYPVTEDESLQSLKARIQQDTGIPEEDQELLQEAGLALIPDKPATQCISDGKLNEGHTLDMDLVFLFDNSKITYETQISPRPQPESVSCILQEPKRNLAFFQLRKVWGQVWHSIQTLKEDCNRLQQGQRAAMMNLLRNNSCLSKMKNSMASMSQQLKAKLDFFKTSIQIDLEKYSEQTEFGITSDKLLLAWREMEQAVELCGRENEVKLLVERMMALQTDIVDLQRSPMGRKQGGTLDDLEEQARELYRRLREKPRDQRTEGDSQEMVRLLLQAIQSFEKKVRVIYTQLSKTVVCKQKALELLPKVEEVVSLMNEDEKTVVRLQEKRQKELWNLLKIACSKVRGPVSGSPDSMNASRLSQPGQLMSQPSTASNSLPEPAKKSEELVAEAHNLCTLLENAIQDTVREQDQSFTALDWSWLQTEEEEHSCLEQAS

COc1ncccc1-c1cnn2ccc(N3CCN(C(=O)OC(C)C)CC3)nc12 — remaining binding (binding; competition with immobilised ligand; 1 µM): 61%
N#CC1(c2ccccn2)CCN(Cc2cc(C(=O)O)c(=O)n3ccccc23)CC1 — remaining binding (cell-free assay; competition with immobilised ligand; 1 µM): 100%
Nc1ncc(-c2nc(N3CCOCC3)nc(N3CCOCC3)n2)c(C(F)F)n1 — remaining binding (binding; competition with immobilised ligand; 10 µM): 77%
Cc1nn(C)cc1-c1nc2c(N3CCN(Cc4ccc(Cl)cc4)CC3)c(Cl)cnc2[nH]1 — remaining binding (binding; competition with immobilised ligand; 1 µM): 100%
C#Cc1n[nH]c2c(-c3cn([C@@H](C)c4ccccn4)c(=O)[nH]c3=O)cc(F)cc12 — inhibition (enzyme activity; inhibitor; 0.1 µM): 0.8%
O=c1[nH]c2ccccc2n1C1CCN(Cc2ccc(-c3[nH]c4cc5ncnc5cc4nc3-c3ccccc3)cc2)CC1 — remaining activity (enzyme activity; 0.5 µM): 101%
C#Cc1n[nH]c2c(-c3cn([C@@H](C)c4ccccc4)c(=O)[nH]c3=O)cc(F)cc12 — inhibition (enzyme activity; inhibitor; 0.1 µM): -2.2%
Cn1cc(-c2cc(F)cc(N3CCn4c(cc5c4CCCC5)C3=O)c2CO)cc(Nc2ccc(N3CCN(C4COC4)CC3)cn2)c1=O — inhibition (enzyme activity; inhibitor; 0.1 µM): 5%
Cn1cncc1[C@](O)(COc1ccc(C#N)cc1-c1ccc(OC(F)(F)F)cc1)c1ccc(C#N)cc1 — remaining binding (cell-free assay; competition with immobilised ligand; 1 µM): 87%
CC(C)(C)c1cc(C=C(C#N)C#N)cc(Br)c1O — remaining activity (enzyme activity; inhibitor; 0.5 µM): 95.7%
